This is an account of results in ChEMBL document CHEMBL1125823, “2-Phenylindole-linked [2-(aminoalkyl)pyridine]dichloroplatinum(II): complexes with a selective action on estrogen receptor positive mammary tumors” (1991).

Test [1] has as its system MCF7. Put plainly: Effect on Estrogen receptor positive MCF-7 human breast cancer cell proliferation at 1x10E-6M (control = 25.4+/-3.1). It counts as functional. A digest of the protocol:
(§1)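 MCF-7 cells were kept in MEM with 5% charcoal-treated newborn calf serum and phenol red for 2 weeks, then about 2×10^4 cells were plated per well. Compounds in 0.1% DMF were added 2 days later and renewed on day 4; DMF alone served as control. Coulter cell counts were taken on day 5; mean of six dishes ± SD; % T/C.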

The test system of test [2] is MCF7. Briefly: Effect on Estrogen receptor positive MCF-7 human breast cancer cell proliferation at 5x10E-6M (control = 25.4+/-3.1). It counts as functional. In short, it runs like this: as §1
Test [3] relates to MCF7. Put plainly: Effect on [3H]thymidine incorporation into estrogen receptor positive MCF-7 human breast cancer cells at 1*10^-6 M (control = 10.6+/-1.9). In kind it is functional. In short, it runs like this:
(§2)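 MCF-7 cells were grown in MEM with charcoal-treated 5% newborn calf serum and phenol red, then treated with compounds in 0.1% DMF (renewed on day 4) alongside DMF controls. They were labeled 3 days later with 1 µCi [³H]thymidine per well for 2 h, and incorporated radioactivity per dish was measured; mean of six dishes ± SD; % T/C.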
(In general: Dividing cells build labelled thymidine or BrdU into new DNA.)

Test [4] relates to MCF7. Put plainly: Effect on [3H]thymidine incorporation into estrogen receptor positive MCF-7 human breast cancer cells at 5*10e-6 M (control = 10.6+/-1.9). In kind it is functional. A digest of the protocol: (§3)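 MCF-7 cells in improved MEM with glutamine, gentamycin and 5% newborn calf serum, switched to charcoal-treated serum two weeks ahead; phenol red present; 37 °C, 5% CO2. About 2×10^4 cells plated per well; compound in 0.1% DMF added 2 days later, renewed on day 4; labelled 3 days later with 1 μCi [3H]thymidine per well for 2 h; cpm/dish, mean of six dishes ± SD.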

Test [5] deals with T1, Estrogen receptor (Mus musculus) (UniProt O08537+P19785). Put plainly: Percent inhibition of estrone stimulated uterotrophic effect in mice at 15 ug. In kind it is functional. A digest of the protocol: (§4)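 Immature mice given test compound per animal sc on three consecutive days together with 0.4 μg estrone/animal/day. Killed 24 h after last injection; uteri fixed in Bouin, dried 100 °C 24 h and weighed. Inhibition = 100 − [(W_S,T − W_V)/(W_S − W_V) × 100] using relative uterus weights; 6-10 animals; Wilcoxon-Mann-Whitney U test.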

Test [6] addresses T1, Estrogen receptor (Mus musculus). Put plainly: Percent inhibition of estrone stimulated uterotrophic effect in mice at 150 ug. In kind it is functional. A digest of the protocol: as §4
The target is the same in test [7]. Briefly: Uterotrophic effect in mice as relative uterine weight(mg) at 15 ug (control = […]+/-1.7). It counts as functional, tissue-based.
For test [8] the target is unchanged. Put plainly: Uterotrophic effect in mice as relative uterine weight(mg) at 150 ug (control = […]+/-1.7). It counts as functional, tissue-based.
In test [9] the test system is MCF7. Put plainly: Effect on Estrogen receptor positive MCF-7 human breast cancer cell proliferation at 1x10E-6M. It counts as functional. In short, it runs like this:
as §1

For test [10], the system named is MCF7. Put plainly: Effect on Estrogen receptor positive MCF-7 human breast cancer cell proliferation at 5x10E-6M. It counts as functional. A digest of the protocol: as §1
Test [11] deals with T1, Estrogen receptor (Mus musculus). Put plainly: Anti-uterotrophic effect in mice as relative uterine weight(mg) at 15 ug. It counts as functional. A digest of the protocol:
(§5)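 Immature mice received the compound sc per animal on three consecutive days, alone or with 0.4 µg estrone per animal per day. Uteri were taken 24 h after the last injection, Bouin-fixed, dried at 100 °C for 24 h and weighed. Relative uterus weight = dry weight (mg)/body weight (g) × 100; mean of 6-10 animals ± SD; Mann-Whitney U test.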

For test [12] the target is unchanged. Put plainly: Anti-uterotrophic effect in mice as relative uterine weight(mg) at 150 ug. In kind it is functional. A digest of the protocol:
as §5

The subject of test [13] is MCF7. Briefly: Effect on [3H]thymidine incorporation into estrogen receptor positive MCF-7 human breast cancer cells at 1x10E-6M. In kind it is functional. In short, it runs like this: as §2
The subject of test [14] is MCF7. Briefly: Effect on [3H]thymidine incorporation into estrogen receptor positive MCF-7 human breast cancer cells at 5x10E-6M. In kind it is functional. A digest of the protocol:
as §3

Test [15] has as its system MCF7. Briefly: Effect on Estrogen receptor positive MCF-7 human breast cancer cell proliferation at 1x10E-6M (control = 63.8+/-9.0). In kind it is functional. A digest of the protocol:
as §1

Test [16] has as its system MCF7. Put plainly: Effect on Estrogen receptor positive MCF-7 human breast cancer cell proliferation at 5x10E-6M (control = 63.8+/-9.0). In kind it is functional. A digest of the protocol: as §1
Test [17] relates to MCF7. Briefly: Effect on Estrogen receptor positive MCF-7 human breast cancer cell proliferation at 5x10E-7M (control = 63.8+/-9.0). In kind it is functional. In short, it runs like this:
as §1

Test [18] deals with MCF7. Put plainly: Effect on [3H]-thymidine incorporation into estrogen receptor positive MCF-7 human breast cancer cells at 5x10E-7M (control = 42.6+/-2.8). In kind it is functional. A digest of the protocol: as §2
Test [19] concerns MCF7. Briefly: Effect on [3H]thymidine incorporation into estrogen receptor positive MCF-7 human breast cancer cells at 1x10E-6M (control = 42.6+/-2.8). In kind it is functional. In short, it runs like this: as §2
The subject of test [20] is MCF7. Put plainly: Effect on [3H]thymidine incorporation into estrogen receptor positive MCF-7 human breast cancer cells at 5x10E-6M (control = 42.6+/-2.8). It counts as functional. A digest of the protocol:
as §3

The target of test [21] is T1, Estrogen receptor (Mus musculus). Put plainly: Uterotrophic effect in mice as relative uterine weight(mg) at 15 ug (control = 12.3+/-3.7). It counts as functional, tissue-based. In short, it runs like this: (§6)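 Immature mice dosed sc per animal on three consecutive days; vehicle controls. Killed and weighed 24 h after last injection; uteri fixed in Bouin solution 2 h, washed with alcoholic LiCl, dried at 100 °C for 24 h. Relative uterus weight = uterine dry weight (mg)/body weight (g) × 100; mean of 6-10 animals ± SD.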

For test [22] the target is unchanged. Put plainly: Uterotrophic effect in mice as relative uterine weight(mg) at 150 ug (control = 12.3+/-3.7). In kind it is functional, tissue-based. In short, it runs like this: as §6
Test [23] deals with MCF7. Briefly: Effect on Estrogen receptor positive MCF-7 human breast cancer cell proliferation at 5x10E-7M. In kind it is functional. A digest of the protocol: as §1
Test [24] relates to MCF7. Briefly: Effect on [3H]thymidine incorporation into estrogen receptor positive MCF-7 human breast cancer cells at 5x10E-7M.

Each structure is given as a SMILES string.

T1 sequence (O08537 whole entry, looked up): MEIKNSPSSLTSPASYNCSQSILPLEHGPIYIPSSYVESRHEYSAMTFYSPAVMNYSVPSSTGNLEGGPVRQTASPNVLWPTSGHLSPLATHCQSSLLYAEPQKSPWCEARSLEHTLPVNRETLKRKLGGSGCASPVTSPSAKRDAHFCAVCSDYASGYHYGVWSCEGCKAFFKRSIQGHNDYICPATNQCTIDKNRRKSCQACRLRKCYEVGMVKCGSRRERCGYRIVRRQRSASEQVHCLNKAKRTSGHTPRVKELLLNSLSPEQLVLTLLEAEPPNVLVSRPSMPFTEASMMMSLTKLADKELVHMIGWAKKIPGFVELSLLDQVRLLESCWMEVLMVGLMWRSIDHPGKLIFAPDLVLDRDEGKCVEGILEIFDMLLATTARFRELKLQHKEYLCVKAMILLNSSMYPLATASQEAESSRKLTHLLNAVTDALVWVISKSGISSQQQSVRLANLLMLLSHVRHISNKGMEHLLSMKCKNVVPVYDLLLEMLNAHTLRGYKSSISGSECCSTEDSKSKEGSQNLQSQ
T1 sequence (P19785 whole entry, looked up): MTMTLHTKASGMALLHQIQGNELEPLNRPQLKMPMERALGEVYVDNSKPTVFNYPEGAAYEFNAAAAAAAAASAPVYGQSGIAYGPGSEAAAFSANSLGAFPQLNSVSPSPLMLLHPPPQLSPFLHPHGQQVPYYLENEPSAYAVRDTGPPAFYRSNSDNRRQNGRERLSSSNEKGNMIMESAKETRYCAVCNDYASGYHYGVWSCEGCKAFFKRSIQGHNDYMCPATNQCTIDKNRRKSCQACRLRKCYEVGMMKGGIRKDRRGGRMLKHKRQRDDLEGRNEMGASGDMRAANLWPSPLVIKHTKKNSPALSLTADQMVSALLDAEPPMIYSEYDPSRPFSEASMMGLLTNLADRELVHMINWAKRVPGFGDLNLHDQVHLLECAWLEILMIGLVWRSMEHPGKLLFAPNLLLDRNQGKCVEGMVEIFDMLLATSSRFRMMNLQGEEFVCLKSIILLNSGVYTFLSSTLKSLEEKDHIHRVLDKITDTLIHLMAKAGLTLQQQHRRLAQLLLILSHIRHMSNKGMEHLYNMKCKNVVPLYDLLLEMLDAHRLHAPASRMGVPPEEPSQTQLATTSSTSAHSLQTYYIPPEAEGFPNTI

A word on the inhibition: it is the percentage by which the read-out fell short of the control. By T/C is commonly meant the result in the treated group divided by that in the control group, in per cent. With `CCC(NCCCCCCn1c(-c2ccc(O)cc2)c(C)c2cc(O)ccc21)c1ccccn1` (configuration not stated), the Cell no/dish is given as 195000 in the test with MCF7 [1] and 137000 in the test with MCF7 [2]. The Activity is listed as 10500 in the test with MCF7 [3] and 8400 with MCF7 [4]. Besides, the inhibition amounted to 42% in test [5] and 51% in [6]. Besides, the Relative uterus weight stood at 14.7 mg in [7], 26 mg in [8], 32.8 mg in test [11] and 30.5 mg in test [12]. In addition, the T/C is 77% in the test on MCF7 [9], 54% in the test with MCF7 [10], 99% with MCF7 [13] and 79% in the test with MCF7 [14].
In the case of `Cc1c(-c2ccc(O)cc2)n(CCCCCCCNCc2ccccn2)c2ccc(O)cc12`, the Cell no/dish was 264000 in the test on MCF7 [15], 146000 in the test on MCF7 [16] and 369000 with MCF7 [17]. For the same compound, in the test with MCF7 [18], the “[3H] thymidinecpm/dish” value is reported as 14500. The Activity worked out at 11300 in the test on MCF7 [19] and 2200 in the test with MCF7 [20]. The inhibition in [5] came to 11%; in test [6], 48%. Also, the Relative uterus weight came to 15.2 mg in test [21], 19 mg in [22], 41.9 mg in test [11] and 29.4 mg in [12]. The T/C in the test on MCF7 [9] worked out at 41%; in the test with MCF7 [10], 23%; in the test with MCF7 [23], 58%; in the test on MCF7 [13], 27%; in the test with MCF7 [14], 5%; with MCF7 [24] it was 34%.
